Screens as filed in PubChem BioAssay.
Hits are enriched below; roughly 2.6% of the tested compounds scored in any of these assays.
SENP8 block-1 = human SENP8 protease inhibitors, primary screen, biochemical, fluorescence, Nedd8 protein substrate, uHTS; recombinant SENP8; inhibition, % at 20 µM; 0.64% of 360,000 active; Sentrin-specific protease 8 (Homo sapiens), Q96LD8; in the data active = inhibition mostly above about 40%, no sharp cut-off; inactive = mostly below about 27%
SENP1 inh = human SENP1 catalytic domain inhibitors, primary screen, biochemical, FRET, uHTS | Sentrin-specific protease 1 (Homo sapiens), Q9P0U3 | recombinant SENP1 catalytic domain, CyPet-SUMO1-YPet FRET cleavage | inhibition, % at 10 µM | 0.21% of 360,000 active | AID 624204, 2012;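 active = inhibition at least 30% at 10 µM, raw YFP signal under a set limit, fluorescence ratio 0.5 to 1.5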;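 also: 0% = enzyme with DMSO and 100% = no enzyme wells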
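Test system: recombinant human SENP1 catalytic domain, His6-tagged / Medium: pH 8 Tris buffer with EDTA, NaCl, BME, BSA, NP40, catalase / Also added: SUMO1 FRET substrate flanked by Cypet and Ypet, 25 nM / Times: 50 min reaction at room temperature / Signal: FRET, CFP and YFP emission / Control set: no-enzyme low control and enzyme-plus-DMSO high control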
SENP6 inh = SENP6 protease inhibitors, primary screen, biochemical, luminescence, uHTS. Recombinant SENP6 catalytic domain, aminoluciferin luminescence. inhibition, % at 10 µM. 1.8% of 330,000 active. Sentrin-specific protease 6 (Homo sapiens), Q9GZR1;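 active = inhibition above about 50% at the single tested dose, limit read from the data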;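 also: plate controls were DMSO wells with enzyme for no effect and DMSO wells lacking enzyme for full effect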
Target sequence (Q9GZR1 628-1112 limits assumed): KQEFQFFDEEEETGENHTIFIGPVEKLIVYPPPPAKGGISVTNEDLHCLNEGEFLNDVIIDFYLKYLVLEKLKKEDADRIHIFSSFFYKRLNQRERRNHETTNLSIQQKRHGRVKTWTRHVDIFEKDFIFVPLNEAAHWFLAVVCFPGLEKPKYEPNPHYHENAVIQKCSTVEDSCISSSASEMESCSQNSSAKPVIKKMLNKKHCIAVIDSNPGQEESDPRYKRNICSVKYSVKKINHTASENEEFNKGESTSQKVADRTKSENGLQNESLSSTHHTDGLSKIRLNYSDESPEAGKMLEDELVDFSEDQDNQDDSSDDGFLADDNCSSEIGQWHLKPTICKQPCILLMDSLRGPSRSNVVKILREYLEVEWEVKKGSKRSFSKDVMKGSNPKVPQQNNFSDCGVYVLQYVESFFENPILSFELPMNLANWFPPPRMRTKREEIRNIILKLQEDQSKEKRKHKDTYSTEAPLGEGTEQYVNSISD
SENP8 block-2 = SENP8 protease inhibitors, primary screen, biochemical, luminescence; Sentrin-specific protease 8 (Homo sapiens), Q96LD8; purified SENP8, Z-RLRGG-aminoluciferin cleavage; inhibition, % at 10 µM; 1.2% of 330,000 active; AID 2540, 2010; in the data active = inhibition above about 50%
Platelet DG rel = inhibitors of platelet dense granule secretion, primary screen, cell-based, MLPCN, human platelets; 0.22% of 300,000 active; inhibition, %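 (compounds screened at 7.5 µM in platelet-rich plasma)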; human platelet-rich plasma, SFLLRN dense granule ATP release, luminescence;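 active = mean replicate score, as percent of positive control, at or above 50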
SENP7 inh = SENP7 protease inhibitors, primary screen, biochemical, luminescence, uHTS; Sentrin-specific protease 7 (Homo sapiens), Q9BQF6; recombinant SENP7, Z-RLRGG-aminoluciferin luminescence, 40 min; inhibition, % at 5 µM; 1.5% of 330,000 active;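 active = inhibition above about 50% at the single test dose, limit read from the data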;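 also: plate controls were DMSO with enzyme for no effect and no enzyme buffer wells for full effect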
SENP8 confirm = SENP8 protease inhibitors, retest, confirmation, biochemical, luminescence, single concentration; inhibition, % at 12.5 µM; shares compounds with SENP7 inh; AID 488912, 2010; Recombinant SENP8, Z-RLRGG-aminoluciferin luminescence, 60 min; 40% of 6,200 active;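 active = mean inhibition across replicates above about 50%, limit read from the data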
SENP6 confirm = SENP6 protease inhibitors, confirmation, biochemical, luminescence, single concentration; AID 488915, 2010; inhibition, % at 12.5 µM; shares compounds with SENP7 inh; 58% of 6,200 active; recombinant SENP6, Z-RLRGG-aminoluciferin luminescence
SENP7 conf = SENP7 protease inhibitors, retest, confirmation, biochemical, luminescence, single concentration; shares compounds with SENP7 inh; recombinant SENP7, Z-RLRGG-aminoluciferin luminescence, 40 min; inhibition, % at 12.5 µM; 69% of 6,200 active; AID 488917, 2010
Casp3 select = caspase-3 protease inhibitors, confirmation, selectivity assay for SENP inhibitor project, biochemical, single concentration; inhibition, % at 12.5 µM; purified caspase-3, Z-DEVD-aminoluciferin luminescence, 60 min; 60% of 6,200 active; shares compounds with SENP7 inh;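 active = mean inhibition above about 50%, limit read from the data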;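 also: plate controls were enzyme with DMSO for no effect and wells without caspase-3 for full effect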
Target sequence (P42574 28-227 limits assumed): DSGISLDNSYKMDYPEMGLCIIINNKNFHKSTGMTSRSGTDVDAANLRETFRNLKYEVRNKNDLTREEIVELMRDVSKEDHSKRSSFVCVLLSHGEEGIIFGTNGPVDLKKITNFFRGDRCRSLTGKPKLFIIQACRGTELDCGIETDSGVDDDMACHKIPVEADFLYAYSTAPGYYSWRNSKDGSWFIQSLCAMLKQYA
Luc interf = luminescence interference (SENP counter-screen); inhibition, % at 12.5 µM; 39% of 6,200 active; Pre-incubated SENP8/Z-RLRGG-aminoluciferin, luciferase luminescence interference; shares compounds with SENP7 inh;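 active = mean inhibition above about 50% when retested at one dose, limit read from the data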;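 also: plate controls were DMSO wells with completed reaction for no effect and substrate without enzyme for full effect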
Starred values were filed as active, the others as inactive.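 The calls were made as follows, unless noted: active = mean inhibition above about 50% in the one-dose retest (limit read from the data); inactive = the rest.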

What do the screens show for `CC(C)C(=O)N1CCN(c2ccc(NC(=O)c3cccs3)cc2)CC1`?
SENP8 block-1: 18; SENP1 inh: 1; SENP6 inh: -10; SENP8 block-2: -8; Platelet DG rel: 0; SENP7 inh: -6

How did O=C(/C=C/c1ccc(Cl)cc1)NC(=S)Nc1ccc(C(=O)O)cc1 do in these assays?
SENP8 block-1: 16; SENP1 inh: 1; SENP6 inh: 15; SENP8 block-2: 8; Platelet DG rel: -5; SENP7 inh: 4

What do the screens show for `COc1ccc2c(c1)CC/C(=C/c1ccco1)C2=O`?
SENP8 block-1: -72; SENP1 inh: -17; SENP6 inh: 91*; SENP8 block-2: 83*; Platelet DG rel: 14; SENP7 inh: -5; SENP8 confirm: 96*; SENP6 confirm: 97*; SENP7 conf: 102*; Casp3 select: 92*; Luc interf: 94*

How did COc1ccc(Nc2ccc3c(c2)=NC2(CCCCC2)[N+]=3[O-])cc1 do in these assays?
SENP8 block-1: 81*; SENP1 inh: 15; SENP6 inh: 82*; SENP8 block-2: 36; Platelet DG rel: 5; SENP7 inh: 38; SENP8 confirm: 38; SENP6 confirm: 64*; SENP7 conf: 31; Casp3 select: 7; Luc interf: 2

What do the screens show for `O=C(CCN1CCN(Cc2ccccc2)CC1)NNC(=O)Nc1cccc(C(F)(F)F)c1`?
SENP8 block-1: -1; SENP1 inh: 2; SENP6 inh: -19; SENP8 block-2: -7; Platelet DG rel: 5; SENP7 inh: 14

What do the screens show for `O=c1c2ccccc2nnn1CSc1ccc2c(c1)OCCO2`?
SENP8 block-1: 26; SENP1 inh: 2; SENP6 inh: 16; SENP8 block-2: 49; Platelet DG rel: -1; SENP7 inh: 63*; SENP8 confirm: 72*; SENP6 confirm: 70*; SENP7 conf: 87*; Casp3 select: 72*; Luc interf: 71*

Results for Cc1cccc(NS(=O)(=O)c2ccc(-n3cccn3)cc2)c1C ?
SENP8 block-1: 10; SENP1 inh: 3; SENP6 inh: -11; SENP8 block-2: -10; Platelet DG rel: -13; SENP7 inh: 13

Results for O=[N+]([O-])c1cccc(/C=N/Nc2nccnc2Cl)c1 ?
SENP8 block-1: 13; SENP1 inh: 2; SENP6 inh: 94*; SENP8 block-2: 83*; Platelet DG rel: 42; SENP7 inh: 93*; SENP8 confirm: 91*; SENP6 confirm: 91*; SENP7 conf: 100*; Casp3 select: 97*; Luc interf: 83*

How did O=C(Nc1ccc2c(c1)OCO2)Nc1ccccc1F do in these assays?
SENP8 block-1: 1; SENP1 inh: -2; SENP6 inh: 94*; SENP8 block-2: 95*; Platelet DG rel: inconclusive; SENP7 inh: 99*; SENP8 confirm: 96*; SENP6 confirm: 98*; SENP7 conf: 102*; Casp3 select: 97*; Luc interf: 68*

How did O=C1/C(=C\c2ccco2)SC(=S)N1c1ccc(O)cc1 do in these assays?
SENP8 block-1: 13; SENP1 inh: 1; SENP6 inh: -5; SENP8 block-2: 29; Platelet DG rel: -11; SENP7 inh: 7

What do the screens show for `COc1cccc(NC(=O)c2ccc3c(c2)N(C)CCS3)c1`?
SENP8 block-1: -466; SENP1 inh: -20; SENP6 inh: 91*; SENP8 block-2: 94*; Platelet DG rel: 24; SENP7 inh: 96*; SENP8 confirm: 95*; SENP6 confirm: 96*; SENP7 conf: 100*; Casp3 select: 94*; Luc interf: 96*

What do the screens show for `O=C(Nc1ccc2c(c1)OCCO2)c1cc2ccccc2o1`?
SENP8 block-1: 0; SENP1 inh: 1; SENP6 inh: 81*; SENP8 block-2: 61*; Platelet DG rel: 11; SENP7 inh: 78*; SENP8 confirm: 2; SENP6 confirm: 84*; SENP7 conf: 97*; Casp3 select: 80*; Luc interf: 79*

How did O=C(NNC(=S)Nc1ccc(F)cc1F)c1ccco1 do in these assays?
SENP8 block-1: -4; SENP1 inh: 1; SENP6 inh: 5; SENP8 block-2: 3; Platelet DG rel: -3; SENP7 inh: 18

What do the screens show for `Cc1ccc(OCC(=O)Nc2ccc(C)c(F)c2)c([N+](=O)[O-])n1`?
SENP8 block-1: 9; SENP1 inh: 1; SENP6 inh: -14; SENP8 block-2: -6; SENP7 inh: -2

Results for Cc1cccc(Nc2nc(-c3ccc(F)cc3)cs2)n1 ?
SENP8 block-1: 11; SENP1 inh: 0; SENP6 inh: 96*; SENP8 block-2: 84*; Platelet DG rel: 1; SENP7 inh: 85*; SENP8 confirm: 11; SENP6 confirm: 81*; SENP7 conf: 97*; Casp3 select: 56*; Luc interf: 12

How did O=C(NN=C1CCCCCC1)c1cc2ccccc2cc1O do in these assays?
SENP8 block-1: -88; SENP1 inh: -30; SENP6 inh: 15; SENP8 block-2: 7; Platelet DG rel: 21; SENP7 inh: 5

What do the screens show for `COc1ccc(C(=O)Nc2nc3ccccc3s2)c(OC)c1`?
SENP8 block-1: -171; SENP1 inh: -1; SENP6 inh: 97*; SENP8 block-2: 98*; Platelet DG rel: 83*; SENP7 inh: 101*; SENP8 confirm: 88*; SENP6 confirm: 100*; SENP7 conf: 103*; Casp3 select: 98*; Luc interf: 33

What do the screens show for `C=CCNc1nc(-c2ccc(Cl)cc2)cs1`?
SENP8 block-1: 34; SENP1 inh: 3; SENP6 inh: 91*; SENP8 block-2: 80*; Platelet DG rel: -14; SENP7 inh: 75*; SENP8 confirm: 44; SENP6 confirm: 90*; SENP7 conf: 100*; Casp3 select: 75*; Luc interf: 91*
